# In ChEMBL document CHEMBL2424618, “Design, synthesis and ex vivo evaluation of colon-specific azo based prodrugs of anticancer agents” (Bioorg Med Chem Lett, 2013):
# Tests used:
# [1] = Cytotoxicity against human COLO320DM cells after 48 hrs by MTT assay; format: functional, cell-based; details: COLO 320DM
# Procedure, shortened: (§1)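 MTT colorimetric microculture assay in human colorectal cells, 5 × 10⁵ per well. After 48 h, cells incubated at 37 °C in 0.1% DMSO with compound. Sample removed, cells washed with PBS pH 7.4, MTT added. After 4 h, […] added and absorbance read at 595 nm. Triplicates; IC50 given as mean SD, p < 0.05 significant.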
# HT-29 = assay: Cytotoxicity against human HT-29 cells after 48 hrs by MTT assay; format: functional, cell-based; details: HT-29, 48 h; procedure, shortened: as §1
# [2] = Prodrug activation in rat fecal material after 24 hrs; format: ADME, tissue-based, Feces
# Procedure, shortened: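 About 1 g fresh rat feces per tube with prodrug in phosphate buffer pH 7.4, diluted with 5 ml buffer to 50 µg/ml, incubated at 37 °C. Aliquots taken over time and read by double-beam UV spectrophotometry at compound-specific wavelengths. Cumulative % release at 24 h; mean SD, n = 6.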
# [3] = Prodrug activation in rat large intestine mucosa in presence of azoreductase; format: tissue-based
# Procedure, shortened: (§2)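 Cecal content, small-intestine content, SI mucosa or LI mucosa taken from Wistar rats and suspended in cold PBS pH 7.4 as 10% (w/v) slurry. Cecal content bubbled with nitrogen. Other tissues homogenized and centrifuged to 2% w/w. All stored at −20 °C. Prodrug incubated with each preparation, azo-bond cleavage followed by UV, and % drug release determined.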
# [4] = Prodrug activation in rat small intestine content in presence of azoreductase; format: tissue-based; procedure, shortened: as §2
# [5] = Prodrug activation in rat small intestine mucosa in presence of azoreductase; format: tissue-based; procedure, shortened: as §2
# [6] = Prodrug activation in rat cecum content in presence of azoreductase; format: tissue-based, Caecum; procedure, shortened: as §2
# [7] = Chemical stability of the compound in 0.1 N HCl solution at pH 1.2; format: physicochemical; details: buffer
# Procedure, shortened: (§3)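 Prodrug held in acidic buffer (pH 1.2, 0.1 N HCl) or basic buffer (pH 7.4) at 37 °C. Aliquots withdrawn at time intervals and remaining prodrug read by UV spectrophotometry at compound-specific wavelengths (306/256, 274/284 or 280/260 nm for acid/pH 7.4). Release reported as % after 24 h; mean SD, n = 6.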
# [8] = Chemical stability of the compound in phosphate buffer at pH 7.4; format: physicochemical; procedure, shortened: as §3
# COLO 205 = assay: Cytotoxicity against human COLO205 cells after 48 hrs by MTT assay; format: functional, cell-based; details: COLO 205, 48 h; procedure, shortened: as §1
compound,measurement,setting,value
COC(=O)CC[C@H](NC(=O)c1ccc(N(C)Cc2cnc3nc(/N=N/c4ccc(O)cc4)nc(/N=N/c4ccc(O)cc4)c3n2)cc1)C(=O)OC,IC50,[1],5.74 µM
same,IC50,HT-29,3.92 µM
same,Drug metabolism,[2],64%
same,Drug metabolism,[3],5%
same,Drug metabolism,[4],5%
same,Drug metabolism,[5],5%
same,Drug metabolism,[6],70%
same,Stability,[7],Stable
same,Stability,[8],Stable
same,IC50,COLO 205,4.13 µM
O=c1nc(/N=N/c2ccc(O)cc2)ccn1[C@@H]1O[C@H](CO)[C@@H](O)C1(F)F,IC50,[1],3.72 µM
same,IC50,HT-29,2.61 µM
same,Drug metabolism,[2],71%
same,Drug metabolism,[3],5%
same,Drug metabolism,[4],5%
same,Drug metabolism,[5],5%
same,Drug metabolism,[6],70%
same,Stability,[7],Stable
same,Stability,[8],Stable
same,IC50,COLO 205,3.31 µM
Nc1ccn([C@@H]2O[C@H](CO)[C@@H](O)C2(F)F)c(=O)n1 [GEMCITABINE],IC50,[1],3.92 µM
same,IC50,HT-29,1.95 µM
same,IC50,COLO 205,3.24 µM
CN(Cc1cnc2nc(N)nc(N)c2n1)c1ccc(C(=O)N[C@@H](CCC(=O)O)C(=O)O)cc1 [METHOTREXATE],IC50,[1],5.25 µM
same,IC50,HT-29,3.45 µM
same,IC50,COLO 205,3.27 µM
